pEC50: −log10 of the molar value. Where two headings read alike, the source gives them in different places.
What was measured:
RyR1 [1] = target: T1, RyR1 (Fundulus heteroclitus, UniProt A0A3Q2R0L4); assay: Ca^2+ induced [^3H]Ry binding; format: biochemical; conditions: NBH and SC killifish; 10 nM [^3H]Ry
Summary of the method: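 Skeletal muscle microsomes (≥4 fish pooled per population), 100 µg ml−1, with 10 nM [3H]Ry in 250 KCl/15 NaCl/20 HEPES mM buffer (pH 7.1), 25°C, 16 h. Free Ca2+ 0.25–10,000 µM set with CaCl2/EGTA. Nonspecific binding: 1000-fold unlabeled ryanodine plus 200 µM EGTA. GF/B filtration, scintillation counting. Bell-shaped curve fit. 2–4 biological replicates, each run in triplicate or quadruplicate.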

RyR1 [2] = target: T1, RyR1; assay: PCB 95 induced [^3H]Ry binding; format: biochemical; conditions: for maximum response achieved, [^3H]Ry binding: 8 nM [^3H]Ry, 50 µM CaCl2; for pEC50: read-out: half-maximal effect concentration (EC50)
Summary of the method: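 Pooled skeletal muscle microsomes, 40 µg ml−1, were incubated with 8 nM [3H]Ry and 50 µM CaCl2 in RyR buffer (pH 7.1) at 25°C for 16 h. Test compound 0.01–20 µM in 0.5% DMSO; solvent control was 0.5% DMSO. After filtration and scintillation counting, specific binding was taken as a percent of the DMSO control and fitted by sigmoidal dose-response. 2–4 biological replicates, each in triplicate or quadruplicate.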

RyR1 [3] = target: T1, RyR1; format: binding; conditions: two-site model, estimate ± SE

T1 sequence (A0A3Q2R0L4 1-4852): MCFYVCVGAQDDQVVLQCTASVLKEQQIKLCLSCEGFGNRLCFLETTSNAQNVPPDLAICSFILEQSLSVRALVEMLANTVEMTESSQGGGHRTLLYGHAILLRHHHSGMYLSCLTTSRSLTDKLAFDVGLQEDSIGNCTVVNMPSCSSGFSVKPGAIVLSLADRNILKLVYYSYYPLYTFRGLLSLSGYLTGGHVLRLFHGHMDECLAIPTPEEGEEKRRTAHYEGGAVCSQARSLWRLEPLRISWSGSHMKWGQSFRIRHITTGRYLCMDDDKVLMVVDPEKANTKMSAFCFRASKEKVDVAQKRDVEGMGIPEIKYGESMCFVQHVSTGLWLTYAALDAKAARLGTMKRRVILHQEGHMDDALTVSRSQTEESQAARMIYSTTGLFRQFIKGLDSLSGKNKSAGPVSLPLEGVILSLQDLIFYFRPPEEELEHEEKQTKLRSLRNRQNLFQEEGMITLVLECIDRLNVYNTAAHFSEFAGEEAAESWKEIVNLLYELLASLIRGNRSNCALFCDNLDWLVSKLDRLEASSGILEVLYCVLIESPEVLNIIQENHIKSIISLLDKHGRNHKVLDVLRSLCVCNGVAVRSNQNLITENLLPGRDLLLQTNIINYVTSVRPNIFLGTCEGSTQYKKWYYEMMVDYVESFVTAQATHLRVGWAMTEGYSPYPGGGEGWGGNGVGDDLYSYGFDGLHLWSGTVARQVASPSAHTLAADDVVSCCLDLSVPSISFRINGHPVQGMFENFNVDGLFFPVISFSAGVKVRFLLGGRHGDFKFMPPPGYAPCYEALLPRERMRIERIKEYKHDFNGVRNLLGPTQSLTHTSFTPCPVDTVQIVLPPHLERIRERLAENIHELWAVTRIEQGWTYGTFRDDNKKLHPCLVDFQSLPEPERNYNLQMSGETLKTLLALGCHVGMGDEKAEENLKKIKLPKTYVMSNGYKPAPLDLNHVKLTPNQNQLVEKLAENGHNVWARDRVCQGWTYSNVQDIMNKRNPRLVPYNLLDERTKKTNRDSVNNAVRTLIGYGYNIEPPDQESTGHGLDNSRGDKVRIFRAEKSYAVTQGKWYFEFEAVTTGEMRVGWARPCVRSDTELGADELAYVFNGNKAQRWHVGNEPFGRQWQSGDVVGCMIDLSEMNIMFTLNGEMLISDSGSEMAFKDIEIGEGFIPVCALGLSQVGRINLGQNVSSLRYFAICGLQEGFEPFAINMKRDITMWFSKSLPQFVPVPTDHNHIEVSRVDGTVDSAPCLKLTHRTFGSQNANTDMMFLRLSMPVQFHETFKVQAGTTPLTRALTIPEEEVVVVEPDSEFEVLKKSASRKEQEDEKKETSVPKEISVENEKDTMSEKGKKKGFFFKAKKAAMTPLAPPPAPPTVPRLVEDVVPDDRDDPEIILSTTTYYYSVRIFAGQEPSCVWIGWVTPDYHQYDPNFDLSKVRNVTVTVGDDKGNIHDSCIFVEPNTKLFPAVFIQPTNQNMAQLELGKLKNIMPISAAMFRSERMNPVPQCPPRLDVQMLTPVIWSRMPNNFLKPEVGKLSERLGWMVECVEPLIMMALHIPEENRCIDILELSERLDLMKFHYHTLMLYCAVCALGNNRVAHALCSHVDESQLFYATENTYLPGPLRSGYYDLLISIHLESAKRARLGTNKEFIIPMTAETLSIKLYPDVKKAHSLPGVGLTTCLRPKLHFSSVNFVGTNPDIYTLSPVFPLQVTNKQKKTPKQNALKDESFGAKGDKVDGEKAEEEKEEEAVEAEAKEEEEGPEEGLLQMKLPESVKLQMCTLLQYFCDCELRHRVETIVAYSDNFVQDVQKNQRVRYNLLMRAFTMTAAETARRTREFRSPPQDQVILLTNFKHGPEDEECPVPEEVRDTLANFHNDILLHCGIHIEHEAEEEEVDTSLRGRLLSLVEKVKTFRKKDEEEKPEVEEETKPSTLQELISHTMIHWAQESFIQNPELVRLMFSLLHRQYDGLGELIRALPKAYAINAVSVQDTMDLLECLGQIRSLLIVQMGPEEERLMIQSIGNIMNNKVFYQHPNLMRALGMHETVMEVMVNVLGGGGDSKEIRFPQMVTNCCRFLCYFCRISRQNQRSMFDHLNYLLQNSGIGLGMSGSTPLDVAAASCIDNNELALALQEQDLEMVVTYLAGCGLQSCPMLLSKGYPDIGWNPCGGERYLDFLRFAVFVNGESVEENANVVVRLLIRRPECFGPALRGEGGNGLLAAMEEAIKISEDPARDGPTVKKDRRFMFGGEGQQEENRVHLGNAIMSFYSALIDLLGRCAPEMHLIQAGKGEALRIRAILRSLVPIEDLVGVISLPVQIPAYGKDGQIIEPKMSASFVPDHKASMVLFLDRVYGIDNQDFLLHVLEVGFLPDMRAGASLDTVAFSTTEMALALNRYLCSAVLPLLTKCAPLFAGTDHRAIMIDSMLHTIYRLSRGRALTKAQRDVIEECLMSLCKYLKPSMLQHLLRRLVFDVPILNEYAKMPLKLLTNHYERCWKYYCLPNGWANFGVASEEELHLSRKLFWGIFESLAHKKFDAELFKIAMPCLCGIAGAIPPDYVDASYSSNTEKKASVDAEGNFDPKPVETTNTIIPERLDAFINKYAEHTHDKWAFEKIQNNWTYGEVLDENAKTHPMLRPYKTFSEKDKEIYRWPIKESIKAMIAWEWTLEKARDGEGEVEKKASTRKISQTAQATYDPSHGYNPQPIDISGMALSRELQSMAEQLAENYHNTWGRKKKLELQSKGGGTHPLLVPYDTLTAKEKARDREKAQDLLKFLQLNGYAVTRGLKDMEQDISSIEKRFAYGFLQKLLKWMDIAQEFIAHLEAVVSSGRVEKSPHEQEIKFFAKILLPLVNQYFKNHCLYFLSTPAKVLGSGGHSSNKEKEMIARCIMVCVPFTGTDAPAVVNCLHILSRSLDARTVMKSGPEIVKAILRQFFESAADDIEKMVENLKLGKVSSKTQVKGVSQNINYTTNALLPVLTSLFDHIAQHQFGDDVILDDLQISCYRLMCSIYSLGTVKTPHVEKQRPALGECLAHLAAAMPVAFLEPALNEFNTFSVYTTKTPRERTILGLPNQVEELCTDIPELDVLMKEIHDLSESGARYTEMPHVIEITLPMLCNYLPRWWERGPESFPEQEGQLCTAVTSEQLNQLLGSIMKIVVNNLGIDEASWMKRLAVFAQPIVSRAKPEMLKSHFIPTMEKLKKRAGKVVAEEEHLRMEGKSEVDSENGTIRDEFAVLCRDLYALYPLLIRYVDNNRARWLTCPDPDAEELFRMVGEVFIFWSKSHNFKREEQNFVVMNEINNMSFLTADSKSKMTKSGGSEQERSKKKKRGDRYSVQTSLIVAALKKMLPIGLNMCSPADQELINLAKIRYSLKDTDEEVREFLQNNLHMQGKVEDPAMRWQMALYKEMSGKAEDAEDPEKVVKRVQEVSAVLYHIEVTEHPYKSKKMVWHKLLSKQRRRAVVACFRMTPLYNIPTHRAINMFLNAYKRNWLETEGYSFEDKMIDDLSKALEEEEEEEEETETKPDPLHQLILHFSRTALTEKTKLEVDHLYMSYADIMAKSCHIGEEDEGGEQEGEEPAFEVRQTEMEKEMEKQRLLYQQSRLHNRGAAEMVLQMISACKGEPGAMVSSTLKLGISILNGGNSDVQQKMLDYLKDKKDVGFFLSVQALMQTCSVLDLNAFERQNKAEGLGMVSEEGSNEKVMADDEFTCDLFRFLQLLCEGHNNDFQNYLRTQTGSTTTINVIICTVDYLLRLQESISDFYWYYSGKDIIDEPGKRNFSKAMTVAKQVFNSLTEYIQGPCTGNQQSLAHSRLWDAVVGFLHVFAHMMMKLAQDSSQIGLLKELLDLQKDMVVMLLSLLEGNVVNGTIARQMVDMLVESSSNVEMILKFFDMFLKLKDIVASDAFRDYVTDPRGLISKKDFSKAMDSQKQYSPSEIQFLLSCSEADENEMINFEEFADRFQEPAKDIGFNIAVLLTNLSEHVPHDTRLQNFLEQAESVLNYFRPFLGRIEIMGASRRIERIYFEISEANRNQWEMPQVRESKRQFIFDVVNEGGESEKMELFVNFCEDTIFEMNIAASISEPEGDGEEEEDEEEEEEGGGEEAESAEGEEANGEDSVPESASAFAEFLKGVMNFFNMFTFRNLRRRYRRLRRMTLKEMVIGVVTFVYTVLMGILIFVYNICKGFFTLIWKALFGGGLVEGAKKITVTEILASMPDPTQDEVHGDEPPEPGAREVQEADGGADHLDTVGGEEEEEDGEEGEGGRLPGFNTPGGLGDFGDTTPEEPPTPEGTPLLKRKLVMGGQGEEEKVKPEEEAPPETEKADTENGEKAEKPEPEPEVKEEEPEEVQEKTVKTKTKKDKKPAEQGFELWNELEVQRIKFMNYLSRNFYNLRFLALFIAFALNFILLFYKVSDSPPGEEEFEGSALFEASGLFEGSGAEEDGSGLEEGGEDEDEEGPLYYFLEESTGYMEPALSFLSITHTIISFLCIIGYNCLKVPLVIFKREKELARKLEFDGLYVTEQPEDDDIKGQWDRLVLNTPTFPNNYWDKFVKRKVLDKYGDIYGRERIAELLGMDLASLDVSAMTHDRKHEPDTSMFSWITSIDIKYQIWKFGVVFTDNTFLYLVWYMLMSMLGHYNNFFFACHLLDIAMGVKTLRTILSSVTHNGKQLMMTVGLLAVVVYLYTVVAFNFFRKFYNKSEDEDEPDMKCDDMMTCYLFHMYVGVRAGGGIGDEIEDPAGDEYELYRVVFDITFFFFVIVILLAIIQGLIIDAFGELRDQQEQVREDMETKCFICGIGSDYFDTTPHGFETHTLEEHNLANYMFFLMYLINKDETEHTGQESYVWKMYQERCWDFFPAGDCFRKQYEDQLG

In the case of `[Ca+2]` [Ca^2+], the “Ca^2+ levels leading to receptor activation” value (RyR1 [1]) was “below 250 µM” and the “Ca^2+ levels leading to receptor inactivation” value (RyR1 [1]) was “above 500 µM”.
For `Clc1ccc(Cl)c(-c2c(Cl)ccc(Cl)c2Cl)c1` [PCB 95], the EC10 (RyR1 [2]; NBH killifish skeletal muscle) was 0.00923 µM, the “maximum response achieved, [^3H]Ry binding” value (RyR1 [2]; NBH killifish skeletal muscle) was 301 % of the DMSO control and the EC10 (RyR1 [2]; SC killifish skeletal muscle) was 0.00411 µM. For the same compound, the “maximum response achieved, [^3H]Ry binding” value (RyR1 [2]; SC killifish skeletal muscle) was 248 % of the DMSO control, the pEC50 (RyR1 [2]; NBH killifish skeletal muscle, 95% CI 77.7–119.1) was 7.02 and the pEC50 (RyR1 [2]; SC killifish skeletal muscle, 95% CI 36.6–84.6) was 7.25.
For `CC(C)[C@@]1(O)[C@@H](OC(=O)c2ccc[nH]2)[C@@]2(O)[C@@]3(C)C[C@]4(O)O[C@@]5([C@H](O)[C@@H](C)CC[C@]35O)[C@@]2(O)[C@@]14C` [[^3H]Ry, ryanodine], the “High Affinity Bmax” value (RyR1 [3]; NBH killifish skeletal muscle) was 1.63 ± 0.32 pmol/mg, the “Low Affinity Bmax” value (RyR1 [3]; NBH killifish skeletal muscle) was 6.69 ± 0.92 pmol/mg and the “High Affinity Bmax” value (RyR1 [3]; SC killifish skeletal muscle) was 1.47 ± 0.31 pmol/mg. The “Low Affinity Bmax” value (RyR1 [3]; SC killifish skeletal muscle, 95% CI 0.81 to 5.05) was 2.93 ± 1.07 pmol/mg.
